Test [1] has as its system Mycobacterium tuberculosis. The test is described as follows: Antimycobacterial activity against Mycobacterium bovis BCG in 7H9 medium. The format is functional. The conditions noted are these: variant bovis BCG. An outline of the steps:
(§1)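 M. bovis BCG MIC determined in liquid medium, comparing iron conditions: cells grown in 7H9/OADC (high iron) versus low-iron chelated Sauton's medium.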

In test [2] the test system is Mycobacterium tuberculosis. The test is described as follows: Antimycobacterial activity against Mycobacterium bovis BCG in low iron containing medium. The format is functional. The note with it: variant bovis BCG. The gist of the method: as §1
Test [3] relates to Mycobacterium tuberculosis. Nature of the test: Ratio of MIC for Mycobacterium bovis BCG in 7H9 medium to MIC for Mycobacterium bovis BCG in low iron containing medium. It is filed as functional, variant bovis BCG.

Values after ≈ are worked out from the molar mass of the structure shown.

Regarding `O=C(O)c1ccc(-c2ccc([N+](=O)[O-])cc2)o1`, the MIC in test [1] was determined as 240 µM (≈ 56 µg/mL); in test [2], 80 µM (≈ 18.7 µg/mL). For the same molecule, in test [3], the Ratio is 3.

Usually MIC stands for the least concentration at which growth counts as inhibited.
